ChEMBL document CHEMBL5046273, “Development of a Novel, Small-Molecule Brain-Penetrant Histone Deacetylase Inhibitor That Enhances Spatial Memory Formation in Mice” (J Med Chem, 2022)
The source made the active and inactive calls. The calls are words filed in the database; no cut-off is given here.

Key:
Histone deacetylase 2 [1] = biological target: T1, Histone deacetylase 2 (Homo sapiens, UniProt Q92769); assay: Inhibition of recombinant human full-length HDAC2 preincubated for 20 mins with DTT followed by enzyme addition and measured after 10 mins by Glo-luminescence assay
T1 sequence (Q92769 whole entry): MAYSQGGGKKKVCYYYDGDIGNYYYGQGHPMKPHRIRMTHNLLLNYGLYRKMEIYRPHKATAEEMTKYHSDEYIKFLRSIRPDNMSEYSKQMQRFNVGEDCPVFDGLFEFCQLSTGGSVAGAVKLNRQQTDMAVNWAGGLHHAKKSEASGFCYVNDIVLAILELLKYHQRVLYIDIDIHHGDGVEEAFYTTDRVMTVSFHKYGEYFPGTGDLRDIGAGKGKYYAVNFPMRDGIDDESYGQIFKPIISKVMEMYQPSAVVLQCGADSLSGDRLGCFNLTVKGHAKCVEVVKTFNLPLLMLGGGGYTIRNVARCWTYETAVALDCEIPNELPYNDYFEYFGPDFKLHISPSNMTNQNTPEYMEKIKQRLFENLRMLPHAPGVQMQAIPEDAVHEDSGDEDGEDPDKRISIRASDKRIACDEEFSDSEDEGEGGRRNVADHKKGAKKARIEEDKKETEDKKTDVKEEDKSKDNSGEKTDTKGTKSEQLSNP
How it was run: (§1)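 Compounds were serially diluted and incubated with enzyme for 10 min. HDAC-Glo I/II substrate/developer was then added, and luminescence read after 40 min at 23 °C. IC50 from four-parameter fits from two independent titrations, mean ± SD.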

DU-145 = assay: Cytotoxicity against human DU-145 cells assessed as reduction in cell viability at 0.00125 to 100 uM incubated for 48 hrs by MTT assay; assay type: functional, cell-based; conditions: dose 0.00125-100 µM
How it was run: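 DU145 cells in DMEM with 10% FBS were seeded at 14 000 cells/well and allowed to adhere for 24 h. Test agents were diluted from 10 mM DMSO stocks (100, 50, 25 µM; 10, 5, 1.25 nM) and applied in triplicate for 48 h at 37 °C, 5% CO2, with DMSO as vehicle. Read-out was 250 µg/mL MTT for 4 h, DMSO solubilization, and A570 with 690 nm reference. Values normalized to DMSO.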

Histone deacetylase 2 [2] = biological target: T1, Histone deacetylase 2; assay: Inhibition of recombinant human full-length HDAC2 incubated for 10 mins by Glo-luminescence assay; how it was run: as §1

| Structure (SMILES) | IC50 (Histone deacetylase 2 [1]) [µM] | Activity (DU-145) | IC50 (Histone deacetylase 2 [2]) [µM] |
| --- | --- | --- | --- |
| O=C(CC(O)/C=C/CCSSCC/C=C/C(O)CC(=O)Nc1ccccc1)Nc1ccccc1 (configuration not stated) | 25 | inactive | 105 |
| CCCC[C@@H](NC(=O)CC(O)/C=C/CCSSCC/C=C/C(O)CC(=O)N[C@H](CCCC)C(=O)OC)C(=O)OC (some centres not stated) | 17 |  | 280 |
| CCCC[C@@H](NC(=O)CC(O)/C=C/CCSSCC/C=C/C(O)CC(=O)N[C@H](CCCC)C(=O)O)C(=O)O (some centres not stated) | 11 |  | 140 |
